Data on one compound can be found in ChEMBL document CHEMBL1629588, “Ambuic acid inhibits the biosynthesis of cyclic peptide quormones in gram-positive bacteria” (Antimicrob Agents Chemother, 2009).

One may read the IC50 as the concentration at which inhibition is half-maximal. A higher IC50 goes with weaker potency.

Each structure is given as a SMILES string. The source made the active and inactive calls. The rule behind the calls is not given here.

Test [1] deals with Enterococcus faecalis. The test is described as follows: Inhibition of GBAP biosynthesis in Enterococcus faecalis OU510 harboring pQU2200 and pQU2301 assessed as proteolytic processing of Hexahistidine-tagged FsrD after 5 hrs by Western blot analysis. The test is classed as functional, organism-based. Summed up: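 OU510 carrying pQU2200 (FsrB') and pQU2301 (His6-tagged FsrD) inoculated (6 µl overnight culture) into 1.0 ml THB with inhibitor at various concentrations. Nisin added at 2 h to induce, cells harvested 3 h later. Cells boiled in SDS-PAGE sample buffer; extracts analysed by Western blot with anti-His-tag antibody. Supernatant GBAP activity read by OU510 gelatinase induction.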
For orientation: Immunoblotting shows a protein as a band on a membrane.

The test system of test [2] is Staphylococcus aureus. The test is described as follows: Inhibition of hemolysin production in Staphylococcus aureus 12600T assessed as decrease in hemolytic zone on sheep blood agar at 10 mM after 16 to 48 hrs […]. The test is classed as functional, organism-based. The settings on record: TDE = time-dependent effect. Summed up:
(§1)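 Inhibitor in 50% acetonitrile (5 µl) spotted on sheep blood agar and dried. Plate incubated at 37°C; hemolytic clearance zone around colonies observed and photographed at 16, 24 and 48 h.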

For test [3], the system named is Enterococcus faecalis. The test is described as follows: Inhibition of gelatinase production in Enterococcus faecalis OG1RF after 5 hrs. The test is classed as functional. Summed up:
(§2)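 E. faecalis OG1RF overnight culture (3 µl) inoculated into 0.5 ml THB with sample, grown 5 h at 37°C. Growth read as OD660. Supernatant (25 µl, after 9,100 x g spin) mixed with 0.5 ml azocoll suspension, 4 h at 170 rpm, centrifuged, gelatinase read as OD540. Duplicate experiments, mean ± SD.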

The test system of test [4] is Staphylococcus aureus. The test is described as follows: Inhibition of agr quorom sensing in Staphylococcus aureus 8325-4 harboring pSB2035 assessed as […] at 50 to 200 uM after 7 hrs by GFP fluorescence reporter gene assay.
Test [5] deals with Staphylococcus aureus. The test is described as follows: Inhibition of hemolysin production in Staphylococcus aureus 12600T assessed as decrease in hemolytic zone on sheep blood agar at 5 mM after 16 to 48 hrs […]. It counts as functional, organism-based. The note with it: TDE = time-dependent effect. Put shortly: as §1
In test [6] the test system is Enterococcus faecalis. The test is described as follows: Inhibition of gelatinase production in GBAP-negative Enterococcus faecalis OU510 at 100 uM after 5 hrs in presence of GBAP. The test is classed as functional, organism-based. Put shortly: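 Overnight E. faecalis OU510 (3 µl) grown 5 h in 0.5 ml THB containing 100 µM inhibitor plus synthetic GBAP at various concentrations. Supernatant gelatinase measured by azocoll assay (OD540), growth by OD660. Duplicate experiments; gelatinase/growth ratio computed per experiment and averaged.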

Test [7] has as its system Enterococcus faecalis. The test is described as follows: Inhibition of gelatinase production in Enterococcus faecalis OG1RF at <1 mM after 5 hrs. The test is classed as functional. Summed up: as §2
Test [8] relates to Listeria innocua. The test is described as follows: Inhibition of quormone LsrD826 biosynthesis in Listeria innocua ATCC 33090T at 100 uM by LC/MS analysis. It counts as functional, organism-based. Put shortly:
(§3)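 L. innocua ATCC 33090T overnight culture (25 µl) grown 15 h in 5 ml chemically defined medium. Filtered supernatant loaded on C18 cartridge, washed with 10% acetonitrile/0.1% TFA, eluted with 60% acetonitrile/0.1% TFA. Eluate analysed by LC/MS monitoring m/z 699 (LsrD698) and m/z 827 (LsrD826).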

In test [9] the test system is Enterococcus faecalis. The test is described as follows: Antimicrobial activity against Enterococcus faecalis OG1RF assessed as growth inhibition at <1 mM after 5 hrs. The test is classed as functional. Summed up: as §2
Test [10] deals with Staphylococcus aureus. The test is described as follows: Inhibition of agr quorom sensing in Staphylococcus aureus 8325-4 harboring pSB2035 assessed as […] at 50 to 200 uM after 7 hrs by GFP assay. It counts as functional, organism-based. Summed up: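 S. aureus 8325-4(pSB2035) washed and serially subcultured (1/20 twice, 2 h each), then diluted 1/50 into 200 µl medium with inhibitor, shaken 7 h. OD620 read; cells washed twice in PBS, GFP fluorescence read (ex 490/em 525 nm). Triplicate, mean ± SD. Quenching control: 200 µM added to washed untreated cells, fluorescence followed 15 min.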

The subject of test [11] is Staphylococcus aureus. The test is described as follows: Inhibition of quormone AIP-I biosynthesis in Staphylococcus aureus 12600T at 50 uM by LC/MS analysis. It counts as functional, organism-based. Summed up: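 S. aureus 12600T overnight culture (20 µl) inoculated into 2 ml TSB-YE, grown 15 h. Filtered (0.22 µm) supernatant (40 µl) analysed by C18 LC/ESI-TOF MS, 20–40% acetonitrile in 0.05% TFA, 0.2 ml/min, 30°C. Extracted ion chromatogram at m/z 961–962.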

Test [12] has as its system Staphylococcus aureus. The test is described as follows: Inhibition of hemolysin production in Staphylococcus aureus 12600T assessed as decrease in hemolytic zone on sheep blood agar at 5 to 20 mM upto 48 hrs […]. It counts as functional, organism-based. Put shortly: as §1
The test system of test [13] is Listeria innocua. The test is described as follows: Inhibition of quormone LsrD698 biosynthesis in Listeria innocua ATCC 33090T at 100 uM by LC/MS analysis. It counts as functional, organism-based. Put shortly:
as §3

In test [14] the test system is Staphylococcus aureus. The test is described as follows: Inhibition of hemolysin production in Staphylococcus aureus 12600T assessed as decrease in hemolytic zone on sheep blood agar at 20 mM after 16 to 48 hrs […]. The test is classed as functional, organism-based. The settings on record: TDE = time-dependent effect. Summed up: as §1

For the compound `CCCCC/C=C/C1=C(CO)[C@H](O)[C@H]2O[C@@]2(C/C=C(\C)C(=O)O)C1=O` [AMBUIC ACID], the inhibition entry with Enterococcus faecalis [1], in the test with Staphylococcus aureus [4], with Listeria innocua [8], in the test on Staphylococcus aureus [10], in the test with Staphylococcus aureus [11] and with Listeria innocua [13] was “Active” throughout. For the same compound, the inhibition result was “tde” with Staphylococcus aureus [2], “tde” in the test on Staphylococcus aureus [5], “Dose-dependent effect” with Staphylococcus aureus [12] and “tde” with Staphylococcus aureus [14]. The IC50 in the test on Enterococcus faecalis [3] stood at 10 µM. For the same compound, the inhibition result in the test on Enterococcus faecalis [6] was “inactive”. Also, the outcome in the test on Enterococcus faecalis [7] was Active. In addition, the result in the test with Enterococcus faecalis [9] was inactive.
